Results taken from paper PMC9401565 (Clinical Cancer Research, 2021).
Read-outs that look alike come from different tables or passages of the source.

Key:
MCL cell lines = experiment: CellTiter-Glo viability assay, mean over MCL cell lines; type: cell-based; settings: 72 h, read-out: mean GI50
CLL, MCL, WM = settings: cited from earlier work; for preliminary overall response rate (ORR): 200 mg daily monotherapy, median follow-up 7 months ref 17
BTK [1] = target: T1, BTK (Homo sapiens, UniProt Q06187); experiment: BTK occupancy in patient PBMC lysates; type: in vivo; settings: 6 patients with CLL, 4 hours after treatment
T1 sequence (Q06187 whole entry): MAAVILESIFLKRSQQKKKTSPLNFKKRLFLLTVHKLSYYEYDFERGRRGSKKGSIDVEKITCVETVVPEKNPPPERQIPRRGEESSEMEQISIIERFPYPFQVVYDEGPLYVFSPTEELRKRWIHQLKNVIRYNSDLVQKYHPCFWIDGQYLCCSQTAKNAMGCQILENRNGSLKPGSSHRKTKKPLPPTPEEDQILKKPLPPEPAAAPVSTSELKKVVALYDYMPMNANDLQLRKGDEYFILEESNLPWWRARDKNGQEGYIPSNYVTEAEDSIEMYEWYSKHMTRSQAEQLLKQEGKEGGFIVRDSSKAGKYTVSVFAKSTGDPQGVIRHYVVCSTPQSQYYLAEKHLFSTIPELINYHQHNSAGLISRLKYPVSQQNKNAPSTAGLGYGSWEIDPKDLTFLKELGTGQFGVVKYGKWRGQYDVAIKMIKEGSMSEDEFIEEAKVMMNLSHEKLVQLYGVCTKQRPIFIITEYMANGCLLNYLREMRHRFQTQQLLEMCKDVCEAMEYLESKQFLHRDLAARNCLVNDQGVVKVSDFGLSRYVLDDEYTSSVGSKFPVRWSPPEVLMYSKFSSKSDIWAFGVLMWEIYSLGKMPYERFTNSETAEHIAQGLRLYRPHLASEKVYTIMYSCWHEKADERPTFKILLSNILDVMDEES

BTK [2] = target: T1, BTK; experiment: KINOMEscan quantitative binding assay
[3] = PK analysis, TG-1701 plasma concentrations; type: in vivo, human; settings: patients, from 100 to 300 mg
[4] = tested on: BTK and AKT phosphorylation; experiment: MINO xenograft, intratumor BCR-related kinases by Western blot; type: in vivo, nude mice; settings: single oral gavage 50 mg/kg
How it was run: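 Nude mice aged 6–7 weeks were implanted subcutaneously with 5 × 10^6 MINO cells. Dosing was oral once tumors reached 100–200 mm3. Tumor protein extracts were immunoblotted for BCR-related kinases. Densitometry was normalized to GAPDH or tubulin and referred to the control sample.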

phosphopeptides in PBMC = type: in vivo, human; settings: early-responder patients, 4-hour postdose
REC-BTK^C481S cells = experiment: CellTiter-Glo viability assay; type: cell-based; settings: REC-1–BTK^C481S
MINO MCL xenograft = MINO MCL xenograft model, tumor growth inhibition; type: in vivo, nude mice; settings: orally, twice a day, 16-day treatment
TXK = target: T2, TXK (Homo sapiens, UniProt P42681); experiment: KINOMEscan quantitative binding assay
T2 sequence (P42681 1-527): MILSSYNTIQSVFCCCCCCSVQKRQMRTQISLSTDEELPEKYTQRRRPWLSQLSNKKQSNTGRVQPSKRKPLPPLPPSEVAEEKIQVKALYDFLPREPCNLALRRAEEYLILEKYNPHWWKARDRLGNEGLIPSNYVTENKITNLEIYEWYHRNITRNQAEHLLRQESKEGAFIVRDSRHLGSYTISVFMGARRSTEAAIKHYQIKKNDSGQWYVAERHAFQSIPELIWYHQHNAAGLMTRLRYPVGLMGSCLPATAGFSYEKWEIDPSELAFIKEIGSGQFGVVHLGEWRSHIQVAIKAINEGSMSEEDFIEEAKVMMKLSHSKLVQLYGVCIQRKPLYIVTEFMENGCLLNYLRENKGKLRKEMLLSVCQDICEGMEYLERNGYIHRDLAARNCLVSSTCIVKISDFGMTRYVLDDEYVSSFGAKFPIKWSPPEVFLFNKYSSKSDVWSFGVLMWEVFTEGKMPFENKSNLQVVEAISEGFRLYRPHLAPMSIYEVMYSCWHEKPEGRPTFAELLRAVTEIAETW

CLL = experiment: Phase I trial NCT03671590, clinical outcome of 6 patients with CLL; type: in vivo, human
How it was run: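 Relapsed/refractory CLL patients in trial NCT03671590 took oral test compound once daily (200, 300 or 400 mg) until progression or intolerable toxicity. ALC was recorded on day 1. CLL cell percentage was derived from ALC against the upper normal limit. Best tumor reduction was assessed at C3D1 and graded as partial response or stable disease.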

p-BTK, MYC, YES1 = experiment: Immunoblot of p-BTK, Ikaros, MYC and YES1 in PBMC lysates of patients with CLL; type: in vivo, human; settings: early-responder patients, 4 hours posttreatment
REC-BTK^KO cells = experiment: CellTiter-Glo viability assay; type: cell-based
JAK3 = JAK3 (Homo sapiens, UniProt P52333); experiment: KINOMEscan quantitative binding assay
JAK3, sequence (P52333 781-1124 limits assumed): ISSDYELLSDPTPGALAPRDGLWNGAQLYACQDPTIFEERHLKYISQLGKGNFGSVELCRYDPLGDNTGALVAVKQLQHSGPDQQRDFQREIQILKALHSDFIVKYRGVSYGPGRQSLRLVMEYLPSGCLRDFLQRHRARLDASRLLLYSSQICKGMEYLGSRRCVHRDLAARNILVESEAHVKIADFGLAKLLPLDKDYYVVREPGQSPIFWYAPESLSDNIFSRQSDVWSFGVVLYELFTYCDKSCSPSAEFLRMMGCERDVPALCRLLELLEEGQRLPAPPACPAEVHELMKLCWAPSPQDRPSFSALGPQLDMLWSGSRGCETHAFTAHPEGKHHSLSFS

REC-BTK^wt (REC-1) cells = experiment: CellTiter-Glo viability assay; type: cell-based; settings: Homo sapiens, Rec1, 72 h
BTK^C481S = BTK^C481S (Homo sapiens, UniProt Q06187, C481S); experiment: BTK kinase activity assay, 33P-ATP filtration; type: biochemical; settings: BTK^C481S vs BTK^wt
BTK^C481S, sequence (Q06187 whole entry C481S): as the sequence (Q06187 whole entry) above, with C481S counted along it

UPN-IbruR MCL xenograft = experiment: UPN-IbruR xenograft model, tumor growth; type: in vivo, CB17-SCID mice; settings: 25 mg/kg, every day, 17 days
How it was run: (§1)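 CB17-SCID mice were inoculated subcutaneously with […] REC-1GFP+Luc+ or UPN-IbruR cells. Tumor growth and vital parameters were monitored. Mice received oral test compound at 25 mg/kg daily or vehicle for 17 days. Endpoint tumor burden was read by bioluminescence for REC-1 and by caliper for UPN-IbruR. TGI was calculated versus vehicle.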

[5] = tested on: 10 parental B-NHL cell lines; experiment: CellTiter-Glo viability assay, mean over cell line panel; type: cell-based; settings: 72 h, read-out: mean GI50
[6] = tested on: REC-1^GFP+LUC+ MCL xenograft; experiment: REC-1 xenograft model, tumor growth inhibition; type: in vivo, CB17-SCID mice; settings: 25 mg/kg, every day, 17-day dosing
How it was run: as §1

BTK^wt = BTK^wt (Homo sapiens, UniProt Q06187); experiment: BTK kinase activity assay, 33P-ATP filtration; type: biochemical
BTK^wt, sequence (Q06187 whole entry): as the sequence (Q06187 whole entry) above

[7] = tested on: BCR pathway in DoHH-2 cells; experiment: BCR downstream signaling in IgM-stimulated cells, Western blot; type: cell-based; settings: IgM-stimulated DoHH-2

## CC#CC(=O)N1CC[C@@H](n2cc(-c3ccc(Oc4c(F)cccc4F)cc3)c3c(N)n[nH]c(=O)c32)C1 [TG-1701]
MCL cell lines
  GI50: 4.3 µM
CLL, MCL, WM; CLL
  preliminary overall response rate (ORR): 95%
CLL, MCL, WM; MCL
  preliminary overall response rate (ORR): 50%
CLL, MCL, WM; TG-1701 monotherapy ref 17
  complete responses (CR): No complete responses (CR) are confirmed
CLL, MCL, WM; WM
  preliminary overall response rate (ORR): 95%
BTK [1]
  BTK occupancy: Near-complete BTK occupancy
BTK [2]
  Kd: 0.003 µM
[3]
  dose dependence of Cmax and AUC0–8 hours: approximately dose-proportional increases
[4]
  duration of BTK and AKT dephosphorylation in tumor: at least 24 hours
  earliest time of AKT dephosphorylation in tumor: 4 h
  earliest time of BTK dephosphorylation in tumor: 2 h
Phosphopeptides in PBMC
  phosphorylation of Ikaros p-Ser442/445 upon treatment: totally dephosphorylated
REC-BTK^C481S cells
  fold less sensitive compared with parental REC-1 cells: 2.8 fold
MINO MCL xenograft; 25 mg/kg
  TGI: 56%
MINO MCL xenograft; 50 mg/kg
  TGI: 72%
MINO MCL xenograft; 100 mg/kg
  TGI: 78%
TXK
  Kd fold higher than that of ibrutinib: 68 fold
CLL; patient AII-0011, 400–300 mg daily
  Clinical outcome (% reduction): 87%
CLL; patient AIJ-0001, 200 mg daily
  Clinical outcome (% reduction): 38%
CLL; patient AIJ-0005, 300 mg daily
  Clinical outcome: SD-PR
  Clinical outcome (% reduction): 56%
CLL; patient AIJ-0015, 400 mg daily
  Clinical outcome (% reduction): 86%
CLL; patient AIK-0003, 200 mg daily
  Clinical outcome: SD (lymphocytosis)
p-BTK, MYC, YES1
  downregulation of MYC protein: 48%
  downregulation of p-BTK protein: 70%
  increase of YES1 levels: ~5 fold
REC-BTK^KO cells
  sensitivity of REC-BTK^KO cells: refractory
JAK3
  Kd fold higher than that of ibrutinib: > 94 fold
REC-BTK^wt (REC-1) cells
  GI50: 3.83 µM
BTK^C481S
  fold decrease in inhibitory kinase activity: 54.8 fold
UPN-IbruR MCL xenograft
  sensitivity of UPN-IbruR tumors: almost insensitive
[5]
  GI50: 6.4 µM
[6]
  tumor TGI versus vehicle: 53%
BTK^wt
  EC50: 0.0067 µM
[7]
  concentration of maximal effects on BCR downstream signaling: 100 nmol/L

## C=CC(=O)N1CCC[C@@H](n2nc(-c3ccc(Oc4ccccc4)cc3)c3c(N)ncnc32)C1 [ibrutinib, reference compound]
MCL cell lines
  GI50: 10.8 µM
REC-BTK^KO cells
  sensitivity of REC-BTK^KO cells: refractory
REC-BTK^wt (REC-1) cells
  GI50: 5.82 µM
[5]
  GI50: 14.1 µM
[7]
  concentration of maximal effects on BCR downstream signaling: 10 nmol/L
